Results as given in ChEMBL document CHEMBL1157704, “Potent activity against K562 cells by polyamide-seco-CBI conjugates targeting histone H4 genes” (Bioorg Med Chem, 2010).
The source made the active and inactive calls.

Columns and labels:
K562 [1] = test: Effect on HIST1H1C gene expression in human K562 cells assessed as change in mRNA transcript expression at 10 nM after 48 hrs by DNA microarray analysis relative to control; format: functional
Procedure, shortened: (§1)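 Transcripts were profiled on Affymetrix GeneChip Human Gene 1.0 ST arrays in K562 cells treated at 10 nM. Treated cells were collected at 6, 12, 24 and 48 h; untreated controls were collected at 48 h. Transcripts changed at least twofold versus control were scored.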

K562 [2] = test: Effect on EXOC6B gene expression in human K562 cells assessed as change in mRNA transcript expression at 10 nM after 48 hrs by DNA microarray analysis relative to control; format: functional; procedure, shortened: as §1
K562 [3] = test: Effect on DIAPH2 gene expression in human K562 cells assessed as change in mRNA transcript expression at 10 nM after 48 hrs by DNA microarray analysis relative to control; format: functional; procedure, shortened: as §1
K562 [4] = test: Effect on HIST2H2AB gene expression in human K562 cells assessed as change in mRNA transcript expression at 10 nM after 48 hrs by DNA microarray analysis relative to control; format: functional
Procedure, shortened: (§2)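 K562 CML cells (b3a2 Bcr-Abl) in standard ATCC-recommended culture, exposed once to 10 nM conjugate and harvested at 48 h. Untreated controls were also collected at 48 h. Transcripts were profiled on Human Gene 1.0 ST whole-genome oligonucleotide arrays, and each treated level was expressed relative to the untreated control, with a cutoff of at least twofold change.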

K562 [5] = test: Downregulation of histone H4C mRNA expression in human K562 cells at 125 nM after 48 hrs by real-time PCR analysis; format: functional, cell-based
Procedure, shortened: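 K562 cells were treated for 48 h, and H4c and H4e mRNA were measured by one-step real-time RT-PCR. Reverse transcription ran at 50 °C for 10 min, then hot-start activation at 95 °C for 15 min. Cycling was 45 cycles of 95 °C 15 s, 55 °C 30 s and 72 °C 30 s. Levels were normalized to GAPDH mRNA; error bars are SD.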

K562 [6] = test: Downregulation of histone H4C mRNA expression in human K562 cells at 250 nM after 48 hrs by real-time PCR analysis; format: functional
Procedure, shortened: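 Treated K562 cells were assayed by one-step real-time RT-PCR. Reverse transcription ran 50 °C for 10 min, then hot-start polymerase activation at 95 °C for 15 min. Cycling was 45 cycles of 95 °C 15 s, 55 °C 30 s and 72 °C 30 s. Levels were normalized to GAPDH mRNA; error shown as standard deviation.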

K562 [7] = test: Induction of apoptosis in human K562 cells assessed as viable cells at 250 nM after 48 hrs by annexin-V FITC and propidium iodide staining-based FACS analysis; format: functional; conditions: K562, 48 h, read-out: Activity
Procedure, shortened: (§3)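 Treated K562 cells […] stained with Annexin V-FITC/propidium iodide. Apoptosis was scored by two-dimensional flow cytometry at a core FACS facility.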

K562 [8] = test: Induction of apoptosis in human K562 cells assessed as early apoptotic cells at 250 nM after 48 hrs by annexin-V FITC and propidium iodide staining-based FACS analysis; format: functional; procedure, shortened: as §3
K562 [9] = test: Effect on HIST1H4K gene expression in human K562 cells assessed as down-regulation of mRNA transcript expression at 10 nM after 48 hrs by DNA microarray analysis relative to control; format: functional; procedure, shortened: as §2
K562 [10] = test: Effect on HIST1H4C gene expression in human K562 cells assessed as down-regulation of mRNA transcript expression at 10 nM after 48 hrs by DNA microarray analysis relative to control; format: functional; procedure, shortened: as §1
K562 [11] = test: Effect on DHFR gene expression in human K562 cells assessed as change in mRNA transcript expression at 10 nM after 48 hrs by DNA microarray analysis relative to control; format: functional; procedure, shortened: as §1
K562 [12] = test: Effect on PLCB2 gene expression in human K562 cells assessed as change in mRNA transcript expression at 10 nM after 48 hrs by DNA microarray analysis relative to control; format: functional; procedure, shortened: as §2
K562 [13] = test: Effect on INPP1 gene expression in human K562 cells assessed as change in mRNA transcript expression at 10 nM after 48 hrs by DNA microarray analysis relative to control; format: functional; procedure, shortened: as §2
K562 [14] = test: Effect on ITGA2B gene expression in human K562 cells assessed as change in mRNA transcript expression at 10 nM after 48 hrs by DNA microarray analysis relative to control; format: functional; procedure, shortened: as §2
K562 [15] = test: Effect on TDRG1 gene expression in human K562 cells assessed as change in mRNA transcript expression at 10 nM after 48 hrs by DNA microarray analysis relative to control; format: functional; procedure, shortened: as §2
K562 [16] = test: Effect on LGALS3BP gene expression in human K562 cells assessed as change in mRNA transcript expression at 10 nM after 48 hrs by DNA microarray analysis relative to control; format: functional; procedure, shortened: as §2
K562 [17] = test: Effect on SLC4A1 gene expression in human K562 cells assessed as change in mRNA transcript expression at 10 nM after 48 hrs by DNA microarray analysis relative to control; format: functional; procedure, shortened: as §2
K562 [18] = test: Effect on INPP5D gene expression in human K562 cells assessed as change in mRNA transcript expression at 10 nM after 48 hrs by DNA microarray analysis relative to control; format: functional; procedure, shortened: as §2
K562 [19] = test: Effect on HIST2H2B gene expression in human K562 cells assessed as change in mRNA transcript expression at 10 nM after 48 hrs by DNA microarray analysis relative to control; format: functional; procedure, shortened: as §2
K562 [20] = test: Effect on PYROXD1 gene expression in human K562 cells assessed as change in mRNA transcript expression at 10 nM after 48 hrs by DNA microarray analysis relative to control; format: functional; procedure, shortened: as §2
K562 [21] = test: Effect on BAMBI gene expression in human K562 cells assessed as change in mRNA transcript expression at 10 nM after 48 hrs by DNA microarray analysis relative to control; format: functional; procedure, shortened: as §1
K562 [22] = test: Effect on HIST1H1E gene expression in human K562 cells assessed as change in mRNA transcript expression at 10 nM after 48 hrs by DNA microarray analysis relative to control; format: functional; procedure, shortened: as §1
K562 [23] = test: Effect on HIST1H2BH gene expression in human K562 cells assessed as change in mRNA transcript expression at 10 nM after 48 hrs by DNA microarray analysis relative to control; format: functional; procedure, shortened: as §1
K562 [24] = test: Effect on TPK1 gene expression in human K562 cells assessed as change in mRNA transcript expression at 10 nM after 48 hrs by DNA microarray analysis relative to control; format: functional
Procedure, shortened: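 K562 CML cells (b3a2 Bcr-Abl) kept under standard culture conditions were exposed to 10 nM conjugate and harvested at 6, 12, 24 and 48 h. Untreated controls were harvested at 48 h. Whole-transcript oligonucleotide microarray profiling was done, and changes of at least twofold versus control were scored.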

K562 [25] = test: Effect on SNORD80 gene expression in human K562 cells assessed as change in mRNA transcript expression at 10 nM after 48 hrs by DNA microarray analysis relative to control; format: functional; procedure, shortened: as §2
K562 [26] = test: Effect on MRPS28 gene expression in human K562 cells assessed as change in mRNA transcript expression at 10 nM after 48 hrs by DNA microarray analysis relative to control; format: functional; procedure, shortened: as §2

CC(=O)Nc1cn(C)c(C(=O)Nc2cn(C)c(C(=O)NCCC(=O)Nc3cn(C)c(C(=O)NCCCC(=O)Nc4cc(C(=O)Nc5cn(C)c(C(=O)Nc6ccc7[nH]c(C(=O)N8CC(CCl)c9c8cc(O)c8ccccc98)cc7c6)n5)n(C)c4)n3)n2)n1 (stereo unspecified)
fold change (FC) (K562 [1]): >=2 | fold change (FC) (K562 [2]): >=2 | fold change (FC) (K562 [3]): >=2 | fold change (FC) (K562 [4]): >=2 | Activity (K562 [5]): Active | Activity (K562 [6]): 93% | viability at 0.25 µM (K562 [7]): 71.8% | Activity (K562 [8]): 17.1% | fold change (FC) (K562 [9]): 2.71 | fold change (FC) (K562 [10]): 2.86 | fold change (FC) (K562 [11]): >=2 | fold change (FC) (K562 [12]): >=2 | fold change (FC) (K562 [13]): >=2 | fold change (FC) (K562 [14]): >=2 | fold change (FC) (K562 [15]): >=2 | fold change (FC) (K562 [16]): >=2 | fold change (FC) (K562 [17]): >=2 | fold change (FC) (K562 [18]): >=2 | fold change (FC) (K562 [19]): >=2 | fold change (FC) (K562 [20]): >=2 | fold change (FC) (K562 [21]): >=2 | fold change (FC) (K562 [22]): >=2 | fold change (FC) (K562 [23]): >=2 | fold change (FC) (K562 [24]): >=2 | fold change (FC) (K562 [25]): >=2 | fold change (FC) (K562 [26]): >=2
